SF-1 act = activators of human nuclear receptor SF-1; 65,000 compounds, 1.9% hits; Q13285; activation, % at 10 µM; CHO-K1 Gal4-SF-1 LBD luciferase reporter; % increase over DMSO SF-1-specific signal;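 active = activation above the mean activation of all tested compounds plus 3 SD, cut at about 50% in these data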
Target sequence (Q13285 whole entry, looked up, the tested form may be a part): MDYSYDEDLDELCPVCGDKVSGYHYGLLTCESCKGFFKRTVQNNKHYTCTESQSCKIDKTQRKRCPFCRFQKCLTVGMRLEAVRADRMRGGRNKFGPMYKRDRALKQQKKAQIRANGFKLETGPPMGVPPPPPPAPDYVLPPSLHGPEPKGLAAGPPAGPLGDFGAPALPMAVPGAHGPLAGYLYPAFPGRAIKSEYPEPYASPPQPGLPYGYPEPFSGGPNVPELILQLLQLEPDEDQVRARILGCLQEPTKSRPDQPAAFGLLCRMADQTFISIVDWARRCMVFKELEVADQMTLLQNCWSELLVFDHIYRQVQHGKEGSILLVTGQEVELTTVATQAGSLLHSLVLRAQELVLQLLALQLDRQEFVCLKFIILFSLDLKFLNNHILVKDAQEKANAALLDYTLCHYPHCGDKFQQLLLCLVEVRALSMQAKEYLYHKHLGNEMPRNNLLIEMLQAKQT
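Material: Transient Gal4-SF-1 LBD reporter, CHO-K1 | Input: 4,000 cells/well | Dosing: One dose, 10 µM compound, 1% DMSO | Incubation: 20 h compound treatment, 37 °C | Detection: SteadyLite luciferase luminescence | Evaluation: Percent activation relative to DMSO median and mock-transfected background | Benchmarks: DMSO-treated SF-1-transfected cells as negative, DMSO-treated mock-transfected cells lacking SF-1 as background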
M1 agonist = agonists of M1 muscarinic receptor | CHO-M1 cells, Fluo-4 calcium fluorescence, agonist mode; stronger effect = higher value | B-score at 10 µM | 64,000 compounds, 3% hits | AID 626;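 active = fluorescence rise, raw or as B-score row- and column-corrected plate score, outside the 99.7% band of its plate's samples, either direction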
M1 antagonist = antagonists of rat M1 muscarinic receptor; B-score at 10 µM; CHO-M1 cells, Fluo-4 calcium, ACh EC80 antagonist mode; stronger effect = lower value; P08482; AID 628; 64,000 compounds, 3.4% hits;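 active = calcium fluorescence response, raw or row-and-column corrected B-score, differing from the plate sample mean either way at a set confidence level, mostly lower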
RORA act = RORA (human) activation | 65,000 compounds, 1.5% hits | CHO-K1 Gal4-RORA LBD luciferase reporter, luminescence; percent increase over mock-subtracted basal signal | activation, % at 10 µM | AID 560;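 active = activation above the mean of all tested compounds plus 3 SD, cut at about 49% in these data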;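 note: 0% = DMSO-treated RORA cells and 100% = added signal equal to DMSO minus mock-transfected cells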
S1P1 ag pot = S1P1 (human) agonism or agonism potentiation | P21453 | S1P1 CRE-bla cells, forskolin, beta-lactamase FRET, potentiator mode; S1P1 agonist co-added at EC20, 2 nM; 100% = saturating reference agonist, 0% = basal | activation, % at 9.5 µM | 56,000 compounds, 0.57% hits | AID 449;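 active = activation above a cutoff set at the mean activation of all tested compounds plus 3 SD, cut at about 54% in these data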;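 note: forskolin at 4 µM as EC80 and the EC20 agonist is SEW2871; 100% = SEW2871 at its EC100 plus forskolin at EC80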
S1P3 ag = agonists of human S1P3 receptor; activation, % at 4.5 µM; Q99500; S1P3 NFAT-BLA reporter cells, agonism, FRET ratio; relative to 1 µM S1P, basal subtracted; 60,000 compounds, 0.1% hits; AID 373;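 active = activation above the screen-wide mean plus 3 SD, cut at about 4.5% in these data, passing the limit was not always enough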
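material = human S1P3 NFAT-BLA reporter CHO cells | schedule = 4 h compound at 37 °C, 2 h substrate at RT | measured by = fluorescent BLA substrate, ex 405 nm, em 460/535 nm ratio | controls = 1 µM S1P reference | replication = primary once, confirmation triplicate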
An asterisk follows results filed as active; nt = not tested or not shown. Shown are actives, neighbours in structure and some others; about 8.8% of the full set was active somewhere.

SMILES	SF-1 act	M1 agonist	M1 antagonist	RORA act	S1P1 ag pot	S1P3 ag
O=S(=O)(NCc1ccccc1)c1cnc[nH]1	3	0.74	1.4	1	-10	-1
Cc1cc(C)c(S(=O)(=O)N2CCN(c3nc4c(c(=O)n(C)c(=O)n4C)n3C)CC2)c(C)c1	26	-0.92	-0.12	24	23	-1
CC(C)Oc1ccc(NC(=O)Oc2ccccc2)cc1	52*	-1.2	0.038	39	nt	-1
CSc1nc2n(n1)C(c1cc(Br)ccc1F)C(C(=O)N(C)C)=C(C)N2 (stereo not given)	-5	0.13	1.6*	-16	-12	-1
Nc1nonc1C(=O)NCCNCc1cc(Br)ccc1OCc1ccccc1F	-46	2.8*	-0.99	-38	78*	-2
CCC(=O)N1c2ccccc2-c2nnc(SC)nc2OC1c1ccc(N(C)C)cc1 (stereo not given)	2	0.088	-0.32	26	25	-1
COc1ccc(C)cc1NC(=O)CN1CCN(S(=O)(=O)c2ccc(Br)cc2)CC1	6	1.1	-0.12	-10	-17	0
CC1CCCN(c2ccc(C(=O)NCc3cccs3)cn2)C1 (stereo not given)	70*	1.2	0.27	56*	-3	-1
Cc1nc(NC2=NCN(Cc3ccc4c(c3)OCO4)CN2)nc2ccccc12	-10	0.47	-9.2*	0	-2	0
CC(C)N1C(=O)CCC1C(=O)NCCc1ccccc1 (stereo not given)	6	0.054	-0.001	-16	12	2
CC1CCN(c2ccc(C(=O)NCCc3ccccc3)cn2)CC1	28	0.56	0.68	60*	7	0
O=C(NCc1cccs1)C1CCN(S(=O)(=O)c2cccc3cccnc23)CC1	25	-0.94	-0.53	-4	-14	-1
COCCNC(=O)c1noc2c1CCc1cc(OC)ccc1-2	72*	-1.3	-0.0098	36	-22	-1
Cc1nnc(SCC(=O)Nc2ncc(Cc3ccc(F)cc3)s2)n1N	-11	-0.34	-0.23	7	-19	1
CCc1ccc(NS(=O)(=O)c2cccs2)cc1	2	1.8	-0.03	-1	nt	-1
COc1ccc(-n2nc3ccc(NS(C)(=O)=O)cc3n2)cc1Cl	37	-0.64	-0.46	33	103*	-1
Cc1ccccc1-c1nnc(-c2ccc(Br)cc2)o1	77*	0.75	0.95	32	19	-1
COc1ccccc1-c1nnc(SCC(=O)O)n1C	-4	-0.54	-0.22	-8	8	0
Cc1cc(N2CCCCCC2)nc(-c2ccccc2O)n1	6	0.21	0.19	6	8	-2
CCOc1ccc(-c2nnc(SCC(=O)N(CC)CC)n2N)cc1	-5	1.1	1.1	-2	nt	nt
Cc1noc(C)c1S(=O)(=O)NCc1ccc2c(c1)OCO2	-1	-0.14	0.15	1	-6	0
c1ccc2c(c1)oc1c(NCCN3CCOCC3)ncnc12	-7	-0.8	-1.1	-1	-7	0
Cn1c(SCC(=O)N2CCCCC2)nc2cccnc21	10	-0.22	0.7	-1	-3	0
CCn1c(=O)c2cc(S(=O)(=O)NC3CCCCC3)ccc2n(CC)c1=O	6	0.47	0.03	7	nt	0
COCCCNC(=O)c1ccccc1NS(=O)(=O)c1ccc(C)cc1	-16	-0.0031	0.0026	0	-19	-1
SMILES	SF-1 act	M1 agonist	M1 antagonist	RORA act	S1P1 ag pot	S1P3 ag
CCOc1ccc(-n2c(SCC(N)=O)nc3c(c2=O)SCC3)cc1	-14	0.19	0.68	-29	nt	nt
COc1c(C)cccc1C(=O)Nc1ccc(CN2CCOCC2)cc1	62*	-0.54	-0.069	37	-5	-1
CC(C)(O)P(C)(=O)c1ccccc1 (stereo not given)	-3	-0.17	-0.061	-5	-8	0
CCN(CC)C(=O)CSc1ncnc2c(-c3cccs3)nsc12	68*	0.98	0.37	12	9	0
COC(=O)C1CCN(C(=O)COC(=O)c2n[nH]c3ccccc23)CC1	4	0.043	0.044	18	5	5
c1ccc(-c2nc3nc4ccccc4nc3n2Cc2ccco2)cc1	48	1.1	-0.14	62*	11	1
COc1ccc(NC(=O)Nc2cc(C)ccc2OC(F)F)c(OC)c1	-5	1.4	2*	-8	nt	-1
O=C(CSc1nnc(-c2ccccc2)o1)OCc1ccccc1	-4	-0.056	1.4	-12	-16	1
O=C(NCc1cccs1)c1noc2c1CCCC2	4	-0.22	-0.39	55*	-1	0
CCOC(=O)CSc1nc2cc(OC)ccc2cc1C#N	104*	-0.021	-0.009	68*	12	0
CC(C)Oc1snc(Cl)c1C(N)=O	-7	0.16	-0.0071	23	nt	nt
CCOc1ccc(OCC)c(NC(=O)c2ccc(CNc3c(N4CCOCC4)c(=O)c3=O)cc2)c1	8	0.048	0.32	-12	-14	0
COc1ccccc1OCc1csc(NC(=O)c2ccco2)n1	67*	0.82	-0.00068	21	7	0
N#Cc1nc(COc2ccccc2)oc1NCCCn1ccnc1	16	-0.16	0.34*	26	14	0
COc1cccc(-n2c(C)nc3c(cnn3-c3ccc(C)cc3)c2=O)c1	7	0.29	-0.13	-15	23	-1
COCCCNc1oc(-c2ccccc2F)nc1C#N	57*	0.0046	0.00098	39	-14	0
CCN1CCN(C(c2cccs2)C(C)NC(=O)c2ccco2)CC1 (stereo not given)	-3	-0.031	-2.2	-2	2	0
c1ccc2c(c1)oc1c(Nc3ccc(CN4CCOCC4)cc3)ncnc12	54*	-0.45	-0.66	14	6	-1
CCn1cnc2cc(NCc3ccncc3)ccc21	8	0.55	-1.5	-10	6	-1
Cn1c(CSc2nc3ccccc3s2)nc2ccccc21	71*	-0.63	-0.12	27	-2	-2
COC(=O)c1cc2ccsc2n1CC(=O)N(C)c1ccccc1	-16	-0.27	-0.77	-37	-1	-1
CC(C)c1cc(C(=O)Nc2sc3c(c2C#N)CCC3)no1	46	-0.95	0.092	76*	40	-1
CCCOc1ccc2[nH]cc(C(=O)O)c(=O)c2c1	-10	0.018	-0.59	7	-11	-2
CCOC(=O)C1CCCN(C(=O)C(C)Oc2ccc(Cl)cc2Cl)C1 (stereo not given)	-2	4.5*	0.14	-17	nt	nt
COc1cc(CCC(=O)OCn2nnc3ccccc3c2=O)cc(OC)c1OC	12	-0.014	2.7*	6	-17	-1
CC(=O)N1CCC(N(C(=O)Nc2ccc(C)c(C)c2)C2CCCC2)CC1	6	1.5	3*	-11	12	-2
COc1cccc(NC(=O)COc2ccccc2C(N)=O)c1	62*	-0.73	1.2	15	nt	0
O=C(CSc1nnc2c3c4c(sc3ncn12)CCCC4)NCc1ccco1	-14	-0.14	0.3	-5	-5	0

From PubChem BioAssay
